One may read the inhibition as the percentage by which the read-out fell short of the control.

Our source for the fold change (FC) and inhibition values is ChEMBL document CHEMBL5653631, “A Potent and Selective ULK1 Inhibitor Suppresses Autophagy and Sensitizes Cancer Cells to Nutrient Stress” (iScience, 2018).

Assay [1] has as its target Serine/threonine-protein kinase N1 (Homo sapiens) (UniProt Q16512). Kind of assay: Inhibition of human recombinant PKN1 at 15 nM related to control ULK1.
The target of assay [2] is Ribosomal protein S6 kinase alpha-1 (Homo sapiens) (UniProt Q15418). Kind of assay: Inhibition of human recombinant RSK1 at 15 nM in presence of ATP by radiometric assay relative to control.
Assay [3] concerns the target Serine/threonine-protein kinase SBK1 (Homo sapiens) (UniProt Q52WX2). Kind of assay: Inhibition of human recombinant SBK1 at 15 nM in presence of ATP by radiometric assay relative to control.
In assay [4] the target is Ribosomal protein S6 kinase alpha-5 (Homo sapiens) (UniProt O75582). Kind of assay: Inhibition of human recombinant MSK1 at 15 nM related to control ULK1.
For assay [5], the target named is Tyrosine-protein kinase ABL2 (Homo sapiens) (UniProt P42684). Kind of assay: Inhibition of human recombinant ABL2 at 40 nM in presence of ATP by radiometric assay relative to control. Put shortly:
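Panel of 327 recombinant human kinases in radiometric activity assays, each screened in duplicate at a single inhibitor concentration; percent activity remaining relative to vehicle control, percent inhibition taken as 100 minus activity remaining.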

Assay [6] addresses Mitogen-activated protein kinase kinase kinase kinase 1 (Homo sapiens) (UniProt Q92918). Put plainly: Inhibition of human recombinant HPK1 at 40 nM in presence of ATP by radiometric assay relative to control.
The target in assay [7] is Receptor tyrosine-protein kinase erbB-2 (Homo sapiens) (UniProt P04626). Put plainly: Inhibition of human recombinant ErbB2 at 40 nM related to control ULK1.
In assay [8] the target is SRSF protein kinase 1 (Homo sapiens) (UniProt Q96SB4). Put plainly: Inhibition of human recombinant SRPK1 at 40 nM related to control ULK1.
Assay [9] deals with T1, Discoidin domain-containing receptor 2 (Homo sapiens) (UniProt Q16832).
T1 sequence (whole entry): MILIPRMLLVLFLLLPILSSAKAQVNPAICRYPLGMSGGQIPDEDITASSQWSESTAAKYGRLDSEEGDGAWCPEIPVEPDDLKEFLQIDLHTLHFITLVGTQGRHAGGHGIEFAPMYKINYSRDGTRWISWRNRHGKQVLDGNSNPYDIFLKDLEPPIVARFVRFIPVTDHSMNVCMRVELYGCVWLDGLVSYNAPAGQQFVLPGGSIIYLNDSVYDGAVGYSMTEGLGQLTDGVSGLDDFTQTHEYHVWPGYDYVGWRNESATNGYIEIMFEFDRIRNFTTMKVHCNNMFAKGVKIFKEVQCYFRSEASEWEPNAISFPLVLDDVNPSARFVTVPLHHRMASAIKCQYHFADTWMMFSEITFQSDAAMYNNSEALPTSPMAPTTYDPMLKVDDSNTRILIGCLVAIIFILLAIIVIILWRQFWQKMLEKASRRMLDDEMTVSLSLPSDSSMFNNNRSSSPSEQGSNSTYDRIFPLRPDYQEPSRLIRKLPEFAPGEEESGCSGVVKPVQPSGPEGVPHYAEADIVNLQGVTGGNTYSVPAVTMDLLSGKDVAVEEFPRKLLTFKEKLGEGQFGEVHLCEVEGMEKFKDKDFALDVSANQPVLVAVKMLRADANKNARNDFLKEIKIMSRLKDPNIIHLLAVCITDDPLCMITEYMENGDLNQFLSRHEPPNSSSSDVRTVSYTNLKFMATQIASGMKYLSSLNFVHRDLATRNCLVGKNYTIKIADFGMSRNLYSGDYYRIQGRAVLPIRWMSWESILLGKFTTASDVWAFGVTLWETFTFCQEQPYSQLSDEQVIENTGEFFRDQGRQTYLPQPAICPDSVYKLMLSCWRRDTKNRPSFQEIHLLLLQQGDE
Kind of assay: Inhibition of human recombinant DDR2 at 40 nM related to control ULK1.

The target in assay [10] is Serine/threonine-protein kinase/endoribonuclease IRE1 (Homo sapiens) (UniProt O75460). Kind of assay: Inhibition of human recombinant IRE1 at 40 nM related to control ULK1.
The target in assay [11] is T2, Serine/threonine-protein kinase PLK4 (Homo sapiens) (UniProt O00444).
T2 sequence (whole entry): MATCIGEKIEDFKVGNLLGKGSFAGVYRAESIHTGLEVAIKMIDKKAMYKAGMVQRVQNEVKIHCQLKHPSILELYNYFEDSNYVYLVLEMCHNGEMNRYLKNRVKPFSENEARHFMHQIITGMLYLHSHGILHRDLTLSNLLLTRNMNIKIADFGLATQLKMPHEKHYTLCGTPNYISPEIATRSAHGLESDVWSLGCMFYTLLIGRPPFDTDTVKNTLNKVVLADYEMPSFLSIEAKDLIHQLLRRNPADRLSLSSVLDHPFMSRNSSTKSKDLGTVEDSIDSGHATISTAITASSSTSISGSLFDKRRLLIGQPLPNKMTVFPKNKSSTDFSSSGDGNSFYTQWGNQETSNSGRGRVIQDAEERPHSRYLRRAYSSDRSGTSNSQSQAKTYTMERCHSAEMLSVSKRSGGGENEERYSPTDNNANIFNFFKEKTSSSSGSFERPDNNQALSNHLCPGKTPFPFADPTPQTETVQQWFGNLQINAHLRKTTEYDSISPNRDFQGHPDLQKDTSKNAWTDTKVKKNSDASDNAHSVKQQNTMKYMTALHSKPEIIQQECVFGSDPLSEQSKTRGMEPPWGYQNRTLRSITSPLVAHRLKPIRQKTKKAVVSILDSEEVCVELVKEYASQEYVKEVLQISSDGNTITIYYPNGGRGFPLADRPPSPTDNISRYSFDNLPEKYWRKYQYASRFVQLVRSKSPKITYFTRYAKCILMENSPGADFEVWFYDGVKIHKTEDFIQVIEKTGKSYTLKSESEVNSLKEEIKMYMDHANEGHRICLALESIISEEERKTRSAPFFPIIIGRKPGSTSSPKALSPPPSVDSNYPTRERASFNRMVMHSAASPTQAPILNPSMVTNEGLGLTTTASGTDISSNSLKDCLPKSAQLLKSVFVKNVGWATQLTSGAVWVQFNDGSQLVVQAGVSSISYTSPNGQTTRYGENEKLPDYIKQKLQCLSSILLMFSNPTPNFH
Put plainly: Inhibition of human recombinant PLK4 at 40 nM related to control ULK1.

Assay [12] concerns the target T1, Discoidin domain-containing receptor 2 (Homo sapiens). Kind of assay: Inhibition of human recombinant DDR2 at 500 nM related to control ULK1.
The target of assay [13] is Serine/threonine-protein kinase 24 (Homo sapiens) (UniProt Q9Y6E0). Kind of assay: Inhibition of human recombinant MST3 at 500 nM in presence of ATP by radiometric assay relative to control.

Chain of Serine/threonine-protein kinase SBK1 (Homo sapiens) (Q52WX2 whole entry): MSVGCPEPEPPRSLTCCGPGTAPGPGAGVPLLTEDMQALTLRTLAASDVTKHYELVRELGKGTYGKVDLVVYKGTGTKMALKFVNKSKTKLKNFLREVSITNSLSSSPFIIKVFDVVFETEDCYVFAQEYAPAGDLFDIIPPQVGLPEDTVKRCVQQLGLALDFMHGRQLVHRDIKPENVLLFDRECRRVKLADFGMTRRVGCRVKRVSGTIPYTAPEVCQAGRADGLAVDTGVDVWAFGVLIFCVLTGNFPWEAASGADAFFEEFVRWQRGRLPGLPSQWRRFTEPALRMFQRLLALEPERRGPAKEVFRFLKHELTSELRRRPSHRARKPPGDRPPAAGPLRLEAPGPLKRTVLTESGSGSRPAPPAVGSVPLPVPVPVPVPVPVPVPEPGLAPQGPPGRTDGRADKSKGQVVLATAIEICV
Chain of Ribosomal protein S6 kinase alpha-1 (Homo sapiens) (Q15418 whole entry): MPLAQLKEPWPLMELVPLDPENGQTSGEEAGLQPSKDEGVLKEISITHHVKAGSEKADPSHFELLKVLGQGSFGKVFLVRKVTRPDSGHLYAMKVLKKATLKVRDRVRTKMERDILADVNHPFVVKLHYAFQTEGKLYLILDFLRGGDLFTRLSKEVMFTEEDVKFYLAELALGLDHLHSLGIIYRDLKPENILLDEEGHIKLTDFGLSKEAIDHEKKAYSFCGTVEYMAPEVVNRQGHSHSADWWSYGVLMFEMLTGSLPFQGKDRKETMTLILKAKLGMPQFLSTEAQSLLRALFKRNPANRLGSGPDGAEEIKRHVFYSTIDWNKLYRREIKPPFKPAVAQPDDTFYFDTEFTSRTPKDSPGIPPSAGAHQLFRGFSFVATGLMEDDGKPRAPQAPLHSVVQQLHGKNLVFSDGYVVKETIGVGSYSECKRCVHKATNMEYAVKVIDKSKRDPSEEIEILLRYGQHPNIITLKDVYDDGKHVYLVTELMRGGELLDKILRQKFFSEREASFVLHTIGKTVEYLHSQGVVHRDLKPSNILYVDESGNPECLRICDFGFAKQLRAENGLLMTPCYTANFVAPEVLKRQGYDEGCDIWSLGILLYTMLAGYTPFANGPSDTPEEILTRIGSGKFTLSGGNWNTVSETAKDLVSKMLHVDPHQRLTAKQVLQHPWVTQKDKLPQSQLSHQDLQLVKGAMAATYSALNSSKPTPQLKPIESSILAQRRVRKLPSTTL
Chain of Mitogen-activated protein kinase kinase kinase kinase 1 (Homo sapiens) (Q92918 whole entry, looked up): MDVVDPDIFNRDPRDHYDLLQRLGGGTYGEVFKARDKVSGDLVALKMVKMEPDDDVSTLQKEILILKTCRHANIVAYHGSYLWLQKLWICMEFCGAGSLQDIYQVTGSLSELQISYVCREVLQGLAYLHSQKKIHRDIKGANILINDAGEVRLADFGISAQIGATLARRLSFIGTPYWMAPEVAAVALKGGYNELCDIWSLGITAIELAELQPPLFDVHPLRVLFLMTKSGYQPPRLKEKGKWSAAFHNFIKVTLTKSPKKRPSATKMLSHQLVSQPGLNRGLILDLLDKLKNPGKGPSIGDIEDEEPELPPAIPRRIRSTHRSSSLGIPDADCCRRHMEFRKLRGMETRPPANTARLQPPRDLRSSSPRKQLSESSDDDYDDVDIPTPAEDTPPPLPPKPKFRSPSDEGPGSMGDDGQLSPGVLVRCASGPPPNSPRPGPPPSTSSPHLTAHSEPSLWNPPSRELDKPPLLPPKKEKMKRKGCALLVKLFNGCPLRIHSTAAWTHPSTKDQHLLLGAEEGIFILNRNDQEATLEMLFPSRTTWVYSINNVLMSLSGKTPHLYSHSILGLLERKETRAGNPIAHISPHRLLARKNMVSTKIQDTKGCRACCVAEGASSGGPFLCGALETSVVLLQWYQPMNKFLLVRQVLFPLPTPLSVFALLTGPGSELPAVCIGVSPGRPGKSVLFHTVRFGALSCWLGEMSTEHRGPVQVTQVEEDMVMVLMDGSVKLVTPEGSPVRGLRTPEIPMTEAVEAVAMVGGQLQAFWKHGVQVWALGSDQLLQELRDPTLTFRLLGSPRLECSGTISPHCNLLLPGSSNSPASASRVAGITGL
Chain of Serine/threonine-protein kinase N1 (Homo sapiens) (Q16512 2-942 limits assumed): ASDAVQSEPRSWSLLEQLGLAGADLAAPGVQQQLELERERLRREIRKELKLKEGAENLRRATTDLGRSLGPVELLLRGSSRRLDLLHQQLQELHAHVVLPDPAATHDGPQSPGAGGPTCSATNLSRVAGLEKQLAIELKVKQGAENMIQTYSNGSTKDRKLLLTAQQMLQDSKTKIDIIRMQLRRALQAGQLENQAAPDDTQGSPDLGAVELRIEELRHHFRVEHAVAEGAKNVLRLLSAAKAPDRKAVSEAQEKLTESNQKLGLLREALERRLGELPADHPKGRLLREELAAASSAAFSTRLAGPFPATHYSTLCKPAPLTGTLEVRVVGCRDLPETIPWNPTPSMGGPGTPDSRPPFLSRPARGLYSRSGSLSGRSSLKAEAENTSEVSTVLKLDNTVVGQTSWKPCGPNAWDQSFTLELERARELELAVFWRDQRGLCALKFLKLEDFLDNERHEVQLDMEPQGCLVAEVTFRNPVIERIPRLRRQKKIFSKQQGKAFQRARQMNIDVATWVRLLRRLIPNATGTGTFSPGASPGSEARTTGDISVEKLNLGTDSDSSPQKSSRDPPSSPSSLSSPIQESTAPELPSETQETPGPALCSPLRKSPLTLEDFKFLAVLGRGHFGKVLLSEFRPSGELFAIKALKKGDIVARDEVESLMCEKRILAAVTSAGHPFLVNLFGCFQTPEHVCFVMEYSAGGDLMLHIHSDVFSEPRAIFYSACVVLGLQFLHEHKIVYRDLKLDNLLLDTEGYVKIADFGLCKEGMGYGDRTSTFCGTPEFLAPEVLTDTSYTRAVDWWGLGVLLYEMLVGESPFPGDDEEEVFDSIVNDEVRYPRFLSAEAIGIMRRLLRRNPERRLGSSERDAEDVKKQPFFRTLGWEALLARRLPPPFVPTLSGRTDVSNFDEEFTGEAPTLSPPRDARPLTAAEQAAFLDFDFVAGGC
Chain of Tyrosine-protein kinase ABL2 (Homo sapiens) (P42684 whole entry): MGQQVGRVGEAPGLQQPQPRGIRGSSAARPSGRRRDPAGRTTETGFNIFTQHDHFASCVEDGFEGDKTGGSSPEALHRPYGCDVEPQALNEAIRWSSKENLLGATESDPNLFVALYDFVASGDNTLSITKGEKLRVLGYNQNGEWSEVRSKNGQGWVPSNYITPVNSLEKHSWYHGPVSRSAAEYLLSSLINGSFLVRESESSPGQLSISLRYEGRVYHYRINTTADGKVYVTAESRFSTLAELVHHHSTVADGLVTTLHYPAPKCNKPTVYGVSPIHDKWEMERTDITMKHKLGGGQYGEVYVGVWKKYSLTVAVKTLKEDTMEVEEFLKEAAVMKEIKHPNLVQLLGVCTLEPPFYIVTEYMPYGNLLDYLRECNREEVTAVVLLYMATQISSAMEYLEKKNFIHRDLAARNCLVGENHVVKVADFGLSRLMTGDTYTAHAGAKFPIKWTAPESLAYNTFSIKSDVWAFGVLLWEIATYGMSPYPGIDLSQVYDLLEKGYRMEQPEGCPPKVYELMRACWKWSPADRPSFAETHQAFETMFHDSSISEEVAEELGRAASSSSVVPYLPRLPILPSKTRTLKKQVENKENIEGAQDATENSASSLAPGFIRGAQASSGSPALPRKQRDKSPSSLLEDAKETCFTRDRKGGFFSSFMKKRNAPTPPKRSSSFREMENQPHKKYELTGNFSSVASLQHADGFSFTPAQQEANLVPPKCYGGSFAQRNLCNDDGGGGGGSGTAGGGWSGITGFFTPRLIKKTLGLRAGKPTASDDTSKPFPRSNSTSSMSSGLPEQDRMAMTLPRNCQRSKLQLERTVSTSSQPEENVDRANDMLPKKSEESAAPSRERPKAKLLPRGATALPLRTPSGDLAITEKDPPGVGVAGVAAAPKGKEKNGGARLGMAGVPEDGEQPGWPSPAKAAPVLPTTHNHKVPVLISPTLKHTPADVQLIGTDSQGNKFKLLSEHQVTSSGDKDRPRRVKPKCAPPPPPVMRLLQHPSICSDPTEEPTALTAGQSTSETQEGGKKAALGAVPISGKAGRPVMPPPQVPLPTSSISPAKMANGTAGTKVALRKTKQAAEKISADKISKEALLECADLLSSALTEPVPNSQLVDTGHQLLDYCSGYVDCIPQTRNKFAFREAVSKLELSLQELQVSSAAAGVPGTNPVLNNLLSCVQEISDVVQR
Chain of Ribosomal protein S6 kinase alpha-5 (Homo sapiens) (O75582 whole entry, looked up): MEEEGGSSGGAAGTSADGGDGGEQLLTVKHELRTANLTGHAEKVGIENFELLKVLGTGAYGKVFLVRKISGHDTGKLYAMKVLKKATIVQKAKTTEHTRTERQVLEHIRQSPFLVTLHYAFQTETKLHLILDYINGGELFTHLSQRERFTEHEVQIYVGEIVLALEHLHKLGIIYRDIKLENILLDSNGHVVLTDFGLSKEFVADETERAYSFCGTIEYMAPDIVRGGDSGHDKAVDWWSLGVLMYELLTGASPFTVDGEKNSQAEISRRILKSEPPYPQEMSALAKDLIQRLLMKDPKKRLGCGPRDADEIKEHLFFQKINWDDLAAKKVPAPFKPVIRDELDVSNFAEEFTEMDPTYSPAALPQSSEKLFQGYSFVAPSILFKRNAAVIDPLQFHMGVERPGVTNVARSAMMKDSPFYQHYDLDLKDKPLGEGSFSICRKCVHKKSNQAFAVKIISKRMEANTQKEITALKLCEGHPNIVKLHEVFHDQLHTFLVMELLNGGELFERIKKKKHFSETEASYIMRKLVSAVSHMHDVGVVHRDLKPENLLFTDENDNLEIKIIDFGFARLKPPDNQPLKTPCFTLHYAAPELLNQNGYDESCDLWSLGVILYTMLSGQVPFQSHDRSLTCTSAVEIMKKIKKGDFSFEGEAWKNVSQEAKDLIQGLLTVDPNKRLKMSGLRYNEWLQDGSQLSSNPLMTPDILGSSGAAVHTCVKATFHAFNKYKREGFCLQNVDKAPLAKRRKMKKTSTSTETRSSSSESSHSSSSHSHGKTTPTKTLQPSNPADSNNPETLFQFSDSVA

Regarding `CC(C)[C@H](NC(=O)c1cc(-c2cnn3cc(-c4ccc(OCCN5CCCCC5)cc4)cnc23)cs1)C(F)(F)F`, the fold change (FC) in assay [1] came out at 0; in [4], 0.02. Moreover, the inhibition in assay [2] turned out to be 23%; in assay [3] it was 5%.
Take `O=C(N[C@@H](C1CC1)C(F)(F)F)c1cc(-c2cnn3cc(-c4ccc(F)cc4)cnc23)cs1`: the figures for the inhibition in [5] and in assay [6] were 7% and 0%, respectively. Besides, the fold change (FC) in assay [7] was 0; in assay [8] it was 0.14; in [9], 0; in [10], 0; in assay [11], 0.1.
Regarding `CNC(=O)c1ccccc1Oc1nc(Nc2cc(OC)c(OC)c(OC)c2)ncc1Br`, the fold change (FC) in assay [12] amounted to 0. The inhibition in assay [13] worked out at 58%.
